Screening data from PubChem.
ABHD4 inh: inhibitors of mouse ABHD4. Q8VD66. purified mABHD4, FP-Rh probe fluorescence polarization. inhibition, % at 8.92 µM. 0.54% of 370,000 active. AID 720543;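 active = inhibition exceeding the mean over every tested compound plus 3 SD, cut at about 30% in these data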;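 also: 0% = plate median of compound wells and 100% = S159A mutant with DMSO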
Target sequence (Q8VD66 whole entry, looked up): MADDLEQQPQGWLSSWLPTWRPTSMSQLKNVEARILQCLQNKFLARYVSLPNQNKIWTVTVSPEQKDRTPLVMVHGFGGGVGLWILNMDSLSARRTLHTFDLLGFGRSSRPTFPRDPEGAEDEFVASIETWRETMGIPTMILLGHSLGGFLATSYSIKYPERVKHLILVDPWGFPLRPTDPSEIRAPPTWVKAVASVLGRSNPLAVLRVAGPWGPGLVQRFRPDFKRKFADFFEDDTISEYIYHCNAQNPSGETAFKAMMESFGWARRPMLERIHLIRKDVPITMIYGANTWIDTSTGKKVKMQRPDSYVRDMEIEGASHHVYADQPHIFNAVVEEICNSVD
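Assay system: Wild-type mouse ABHD4 protein | Medium: HEPES pH 7.0 buffer, 150 mM NaCl, 0.01% Pluronic F-127 | Incubation: Enzyme–compound pre-incubation 45 min, then probe 60 min, both 25 °C | Technique: Fluorescence polarization with parallel and perpendicular emission, 525/598 nm | Evaluation: % inhibition of FP-Rh probe binding versus controls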
SIAE inh: inhibitors of human sialic acid acetylesterase SIAE; inhibition, % at 9.66 µM; 0.69% of 370,000 active; Q9HAT2; SIAE FP-Rh probe binding, fluorescence polarization;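 active = inhibition above a cutoff: mean of compounds within the control limits plus 3 SD of those, cut at about 17% in these data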;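 also: 0% = plate median of compound wells and 100% = probe without SIAE protein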
PME-1 primary: blocks human protein phosphatase methylesterase 1; Q9Y570; recombinant PME-1, FP-Rh probe fluorescence polarization; inhibition, % at 5.9 µM; 0.53% of 320,000 active; AID 2130;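 active = inhibition above the campaign mean of all compounds plus 3 SD, cut at about 26% in these data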;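 also: competitive labeling of PME-1 active site by serine hydrolase directed probe; 0% = PME-1 with DMSO and 100% = wells lacking PME-1 enzyme; inhibitors block probe labeling so polarization falls and inhibition rises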
TCR CD3 inh: blocks the human TCR-CD3 interaction; TAMRA-labeled TCR probe fluorescence, biochemical; inhibition, % at 9.4 µM; 0.37% of 360,000 active; AID 651800; in the data active = inhibition above about 19%;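 also: recombinant mutant TCR 2C K166C tagged with TAMRA read by polarization; 0% = receptor in buffer alone and 100% = receptor with positive control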
Fam108B counter: counter-screen for RBBP9 inhibitors: inhibitors of mouse Fam108B; inhibition, % at 9.51 µM; 0.33% of 300,000 active; recombinant Fam108B, FP-Rh probe fluorescence polarization;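 active = inhibition above the screen mean inhibition plus 3 SD, computed separately per campaign, cut at about 18% in these data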;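 also: inhibitors lower polarization as less probe binds the enzyme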
HTRA1 inh: HTRA1 (human) protease inhibition. Q92743. recombinant HTRA1, FP-rhodamine activity-based probe, fluorescence polarization. inhibition, % at 5.96 µM. AID 504803. 0.5% of 340,000 active; in the data active = inhibition above about 36%;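 also: 0% = enzyme with DMSO and 100% = wells lacking enzyme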
HTRA1 inh conf: confirmation of human HTRA1 inhibitors | shares compounds with HTRA1 inh | recombinant HTRA1, FP-rhodamine activity-based probe, fluorescence polarization | inhibition, % at 5.96 µM | 66% of 1,600 active | AID 540248;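 active = mean inhibition over three repeats above a set limit taken from the earlier primary screen, cut at about 37% in these data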;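 also: 0% = HTRA1 with DMSO and 100% = wells lacking HTRA1; inhibitors block probe binding so polarization drops and inhibition rises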
* marks the source's active call; other numbers are inactive results; x = no result given. The list is not random: actives were taken first. Their share in the collection is about 1.8%.

SMILES | ABHD4 inh | SIAE inh | PME-1 primary | TCR CD3 inh | Fam108B counter | HTRA1 inh | HTRA1 inh conf
Oc1c(CN2CCN(c3ccccn3)CC2)cc(Cl)c2cccnc12 | x | x | 3 | x | 3 | 39* | 58*
COc1ccc(CNC(=O)Cn2cc(C(F)(F)F)ccc2=O)cc1OC | -10 | 0 | -1 | 1 | -5 | 2 | x
O=C(CSc1nc2nn(-c3ccccc3)c(=O)c-2c2n1CCCCC2)c1ccc(O)c(O)c1 | x | x | 4 | x | x | 74* | 97*
CSc1ccc(-c2csc(N3CCC(C(N)=O)CC3)n2)cc1 | 16 | -1 | x | x | x | x | x
O=C(Oc1c(CN2CCOCC2)cc(Cl)c2cccnc12)c1cccs1 | 7 | 9 | -2 | -8 | 2 | 44* | 11
O=C(Nc1ccc2nc(-c3ccco3)c(-c3ccco3)nc2c1)N1CCN(c2ccccn2)CC1 | 30* | 22* | 3 | 34* | 10 | 43* | -21
NS(=O)(=O)c1ccc(NCCCn2ccnc2)c([N+](=O)[O-])c1 | -1 | 14 | -1 | -1 | 2 | 2 | x
CC1Cc2ccccc2N1C(=O)CN1CCN(Cc2ccccc2)CC1 (configuration not stated) | 4 | 7 | -10 | -1 | -2 | -1 | x
Cc1cc(C)c2nc(NNC(=O)c3ccc(S(=O)(=O)N4CCc5ccccc5C4)cc3)sc2c1 | 6 | 6 | 0 | 3 | 13 | 52* | 48*
Cc1ccc(CNc2ccc(N3CCOCC3)cc2)s1 | 27 | 8 | 2 | 0 | 0 | 36* | 3
COc1ccccc1NS(=O)(=O)c1cc(N)ccc1N1CCOCC1 | 3 | 6 | x | -4 | x | 37* | -13
O=C(CSc1nnnn1-c1ccc2c(c1)OCCO2)N1CCc2ccccc21 | 11 | 27* | 8 | 2 | -6 | -3 | x
COC(=O)[C@H](CC(C)C)N1Cc2nnn(Cc3ccccc3)c2-c2ccccc2S1(=O)=O | -1 | -2 | x | x | x | x | x
O=CN(CCNc1ccccc1)c1ccccc1 | -4 | 8 | x | -3 | x | -1 | x
O=C(N=C1N(Cc2ccccc2)C[C@]2(C=C3CCCCC3n3c(=O)n(-c4ccccc4)c(=O)n32)N1C(=O)OCc1ccccc1)c1ccccc1 (some centres not stated) | 1 | 4 | x | x | x | x | x
N#Cc1ccc(/C=N/NC(=S)Nc2ccc(S(=O)(=O)N3CCOCC3)cc2)cc1 | 3 | -8 | -1 | -2 | -1 | -11 | x
O=C(c1ccc(-c2cc(O)c3ncccc3c2)cc1)N1CCNCC1 | 5 | -1 | x | -7 | x | 63* | 50*
O=C(NCc1cccnc1)c1cc(C2CCCCN2C(=O)CCCc2ccccc2)on1 (configuration not stated) | 1 | 2 | x | 2 | x | x | x
COc1ccc(-c2c(C(=O)c3ccccc3)[nH]c(N)c2C(=O)NCc2ccccc2)cc1OC | 3 | 6 | x | 9 | x | x | x
O=C(Cn1nnc(-c2ccncc2)n1)Nc1ccc(Cl)cc1 | -7 | 7 | x | x | x | x | x
COc1ccc2nc3ccccc3nc2c1N | 24 | 4 | 6 | 5 | 0 | 49* | 17
Cc1[nH]c2ccccc2c1CCN(Cc1cccs1)C(=O)Nc1cccc2c1OCO2 | -4 | 8 | x | x | x | x | x
CN(C)S(=O)(=O)c1cccc(NC(=O)c2cc(=O)[nH]c3ccccc23)c1 | 2 | 1 | 11 | 6 | 3 | 6 | x
NC(=O)c1cc2c3ccccc3ccn2c1-c1ccccc1 | -6 | 6 | 6 | -5 | 10 | 42* | 29
CC1=NN(c2ccc(C(=O)O)cc2)C(=O)/C1=C\c1ccc(OC(=O)c2cccs2)cc1 | 12 | -5 | 3 | -3 | 8 | 39* | 7
SMILES | ABHD4 inh | SIAE inh | PME-1 primary | TCR CD3 inh | Fam108B counter | HTRA1 inh | HTRA1 inh conf
CN=c1scc(-c2ccc(F)cc2)n1/N=C/c1ccc(O)c(O)c1 | 33* | 6 | x | 5 | x | 64* | 69*
CCCn1c(CNc2ccccc2O)nc2ccccc21 | 27 | 6 | 5 | -5 | 12 | 44* | 59*
Cc1cccc(NS(=O)(=O)c2ccc(C(=O)NCCCN3CCCC3=O)cc2)c1C | 0 | -2 | 3 | 2 | -3 | -1 | x
O=C(NC1CC1)C1Nc2ccc(OC(F)(F)F)cc2C2C=CCC12 (configuration not stated) | 28 | 3 | 11 | -12 | 2 | 48* | -3
COC(=O)C1=C(O)/C(=C\c2ccc(CNC(=O)C(=O)Nc3ccc(C)cc3)o2)N=C1C | 16 | 4 | 7 | -1 | -3 | 45* | -4
CN(C)c1ccc(NC(=O)CSCc2nc3c(nnn3Cc3ccc(F)cc3)c(=O)[nH]2)cc1 | x | x | 4 | x | 1 | 38* | 2
Cc1n[nH]c(=O)c2c(NC(=O)CSc3nc4ccccc4c(=O)n3CCCO)oc(C)c12 | -6 | 4 | 0 | -6 | -2 | 38* | -2
O=C(c1ccc2c(c1)OCO2)N1CCC(Oc2cccnc2)CC1 | -1 | -3 | x | x | x | x | x
Cn1ccnc1SCC(=O)c1ccc2ccccc2c1 | 3 | -2 | 0 | -4 | -8 | -13 | x
COc1ccc(NC(=O)/C(C#N)=C/c2cccnc2)c(OC)c1 | -1 | 5 | x | 6 | x | -4 | x
COc1ccc(-c2cc(C(=O)O)c3c(C)nn(-c4ccccn4)c3n2)cc1 | 5 | 3 | -2 | 1 | 1 | x | x
Cc1ccc2c(c1)c1c(n2C)-c2[nH]ncc2CC1 | 25 | 21* | 9 | 4 | 8 | 37* | 20
CC(=O)Nc1nc(-c2ccc([N+](=O)[O-])cc2)cs1 | 0 | -9 | -4 | -3 | 0 | 1 | x
COc1cc([C@@H]2OC[C@@H]3[C@H]2CO[C@@H]3c2ccc3c(c2)OCO3)ccc1O | 5 | 3 | x | -2 | x | -3 | x
CCC(=O)NC(c1ccc(C)cc1)c1cc(Cl)c2cccnc2c1O (configuration not stated) | x | x | x | x | x | 62* | 76*
O=C(NCCc1ccccc1)OCc1cn(Cc2ccc(Cl)cc2)nn1 | -3 | 6 | x | x | x | x | x
Cc1nc(CNC(=O)CC2C(=O)NCCN2Cc2cccc(Oc3ccccc3)c2)cs1 (configuration not stated) | -5 | 7 | -8 | -5 | 0 | 44* | -14
COc1cc(/C=C2/C(=O)NN(c3cccc(C)c3)C2=O)ccc1OC(=O)c1ccco1 | 29 | -5 | 11 | 2 | 1 | 2 | x
CCOC(=O)C(C)/C(C)=N/NC(=O)c1cc2ccccc2cc1O (configuration not stated) | 18 | 14 | 8 | 1 | 11 | 43* | 28
